# Source: PMC10975593 (ACS Omega, 2024)
# What was measured:
# KM12 = test: NCI 60-cell line screen; assay type: cell-based, human
# SNB-75 = test: NCI 60-cell line screen; assay type: cell-based, human
# How it was run: (§1)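 Test compounds were submitted to the National Cancer Institute and run under NCI's standard 60-cell-line protocols. Read-outs were taken from percent-growth versus log-concentration curves.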
# A498 = test: NCI 60-cell line screen; assay type: cell-based, human
# MDA-MB-435 = test: NCI 60-cell line screen; assay type: cell-based, human
# NCI/ADR-RES = test: NCI 60-cell line screen; assay type: cell-based, human
# M14 = test: NCI 60-cell line screen; assay type: cell-based, human
# HOP-62 = test: NCI 60-cell line screen; assay type: cell-based, human
# SF-295 = test: NCI 60-cell line screen; assay type: cell-based, human
# How it was run: as §1
# MALME-3M = test: NCI 60-cell line screen; assay type: cell-based, human
# EKVX = test: NCI 60-cell line screen; assay type: cell-based, human
# NCI-H226 = test: NCI 60-cell line screen; assay type: cell-based, human
# BT-549 = test: NCI 60-cell line screen; assay type: cell-based, human
# MDA-MB-231/ATCC = test: NCI 60-cell line screen; assay type: cell-based, human
# OVCAR-4 = test: NCI 60-cell line screen; assay type: cell-based, human
# NCI-H23 = test: NCI 60-cell line screen; assay type: cell-based, human
# OVCAR-3 = test: NCI 60-cell line screen; assay type: cell-based, human
# CCRF-CEM = test: NCI 60-cell line screen; assay type: cell-based, human
# Fibro cell line = test: % inhibition on normal cell line; assay type: cell-based
# K-562 = test: NCI 60-cell line screen; assay type: cell-based, human
# SN12C = test: NCI 60-cell line screen; assay type: cell-based, human
# How it was run: as §1
# SK-MEL-28 = test: NCI 60-cell line screen; assay type: cell-based, human
# How it was run: as §1
# ACHN = test: NCI 60-cell line screen; assay type: cell-based, human
# HOP-92 = test: NCI 60-cell line screen; assay type: cell-based, human
# SF-539 = test: NCI 60-cell line screen; assay type: cell-based, human
# How it was run: as §1
# SNB-19 = test: NCI 60-cell line screen; assay type: cell-based, human
# How it was run: as §1
# UACC-62 = test: NCI 60-cell line screen; assay type: cell-based, human
# How it was run: as §1
# HCT-116 = test: NCI 60-cell line screen; assay type: cell-based, human
structure (smiles),measurement,setting,value
"O=C(CNc1ccc([N+](=O)[O-])cc1)Nc1nc2ccccc2s1 [OMS5, N-(1,3-benzothiazol-2-yl)-2-(4-nitroanilino)acetamide]",GI50,"KM12; Homo sapiens, KM12",1200 nM
same,IC50,"KM12; Homo sapiens, KM12",2500 nM
same,CC50,"KM12; Homo sapiens, KM12, read-out: LC50",52500 nM
same,TGI,"KM12; KM12, colon cancer",12000 nM
same,GI50,"SNB-75; Homo sapiens, SNB-75",1400 nM
same,IC50,"SNB-75; Homo sapiens, SNB-75",3000 nM
same,CC50,"SNB-75; Homo sapiens, SNB-75, read-out: LC50",5900 nM
same,TGI,"SNB-75; SNB-75, CNS cancer",2900 nM
same,TGI,"A498; A498, renal cancer",6500 nM
same,GI50,"A498; Homo sapiens, A498",1400 nM
same,IC50,"A498; Homo sapiens, A498",7200 nM
same,CC50,"A498; Homo sapiens, A498, read-out: LC50",28800 nM
same,GI50,"MDA-MB-435; Homo sapiens, MDA-MB-435",700 nM
same,IC50,"MDA-MB-435; Homo sapiens, MDA-MB-435",1300 nM
same,CC50,"MDA-MB-435; Homo sapiens, MDA-MB-435, read-out: LC50",4800 nM
same,TGI,"MDA-MB-435; MDA-MB-435, melanoma",2000 nM
same,GI50,NCI/ADR-RES; Homo sapiens,600 nM
same,IC50,NCI/ADR-RES; Homo sapiens,1300 nM
same,CC50,"NCI/ADR-RES; Homo sapiens, read-out: LC50",53700 nM
same,TGI,NCI/ADR-RES; ovarian cancer,4600 nM
same,GI50,"M14; Homo sapiens, M14",900 nM
same,IC50,"M14; Homo sapiens, M14",1400 nM
same,CC50,"M14; Homo sapiens, M14, read-out: LC50",6500 nM
same,TGI,"M14; M14, melanoma",2500 nM
same,TGI,"HOP-62; HOP-62, non-small cell lung cancer",4900 nM
same,GI50,"HOP-62; Homo sapiens, HOP-62",1200 nM
same,IC50,"HOP-62; Homo sapiens, HOP-62",3000 nM
same,CC50,"HOP-62; Homo sapiens, HOP-62, read-out: LC50",25100 nM
same,GI50,"SF-295; Homo sapiens, SF-295",700 nM
same,IC50,"SF-295; Homo sapiens, SF-295",1400 nM
same,CC50,"SF-295; Homo sapiens, SF-295, read-out: LC50",24000 nM
same,TGI,"SF-295; SF-295, CNS cancer",4400 nM
same,GI50,"MALME-3M; Homo sapiens, Malme-3M",1100 nM
same,IC50,"MALME-3M; Homo sapiens, Malme-3M",2100 nM
same,CC50,"MALME-3M; Homo sapiens, Malme-3M, read-out: LC50",5000 nM
same,TGI,"MALME-3M; MALME-3M, melanoma",2300 nM
same,GI50,EKVX; Homo sapiens,1100 nM
same,IC50,EKVX; Homo sapiens,2500 nM
same,CC50,"EKVX; Homo sapiens, read-out: LC50",26900 nM
same,TGI,EKVX; non-small cell lung cancer,4200 nM
same,GI50,"NCI-H226; Homo sapiens, NCI-H226",600 nM
same,IC50,"NCI-H226; Homo sapiens, NCI-H226",3000 nM
same,CC50,"NCI-H226; Homo sapiens, NCI-H226, read-out: LC50",> 100000 nM
same,TGI,"NCI-H226; NCI-H226, non-small cell lung cancer",4900 nM
same,TGI,"BT-549; BT-549, breast cancer",6500 nM
same,GI50,"BT-549; Homo sapiens, BT-549",2000 nM
same,IC50,"BT-549; Homo sapiens, BT-549",5400 nM
same,CC50,"BT-549; Homo sapiens, BT-549, read-out: LC50",27500 nM
same,GI50,"MDA-MB-231/ATCC; Homo sapiens, MDA-MB-231",1000 nM
same,IC50,"MDA-MB-231/ATCC; Homo sapiens, MDA-MB-231",2300 nM
same,CC50,"MDA-MB-231/ATCC; Homo sapiens, MDA-MB-231, read-out: LC50",8300 nM
same,TGI,"MDA-MB-231/ATCC; MDA-MB-231/ATCC, breast cancer",2900 nM
same,GI50,"OVCAR-4; Homo sapiens, OVCAR-4",1000 nM
same,IC50,"OVCAR-4; Homo sapiens, OVCAR-4",3000 nM
same,CC50,"OVCAR-4; Homo sapiens, OVCAR-4, read-out: LC50",40700 nM
same,TGI,"OVCAR-4; OVCAR-4, ovarian cancer",5100 nM
same,GI50,"NCI-H23; Homo sapiens, NCI-H23",1000 nM
same,IC50,"NCI-H23; Homo sapiens, NCI-H23",2100 nM
same,CC50,"NCI-H23; Homo sapiens, NCI-H23, read-out: LC50",7800 nM
same,TGI,"NCI-H23; NCI-H23, non-small cell lung cancer",2800 nM
same,GI50,"OVCAR-3; Homo sapiens, OVCAR-3",1900 nM
same,IC50,"OVCAR-3; Homo sapiens, OVCAR-3",4000 nM
same,CC50,"OVCAR-3; Homo sapiens, OVCAR-3, read-out: LC50",> 100000 nM
same,TGI,"OVCAR-3; OVCAR-3, ovarian cancer",9100 nM
same,GI50,CCRF-CEM; Homo sapiens,900 nM
same,IC50,CCRF-CEM; Homo sapiens,2300 nM
same,CC50,"CCRF-CEM; Homo sapiens, read-out: LC50",> 100000 nM
same,TGI,CCRF-CEM; leukemia,50000 nM
same,inhibition at 10 µM,Fibro cell line; read-out: %inhibition at 10 μM,57.9%
same,inhibition at 100 µM,Fibro cell line; read-out: %inhibition at 100 μM,67.1%
same,GI50,"K-562; Homo sapiens, K562",500 nM
same,IC50,"K-562; Homo sapiens, K562",600 nM
same,CC50,"K-562; Homo sapiens, K562, read-out: LC50",> 100000 nM
same,TGI,"K-562; K-562, leukemia",100000 nM
same,GI50,SN12C; Homo sapiens,600 nM
same,IC50,SN12C; Homo sapiens,1500 nM
same,CC50,"SN12C; Homo sapiens, read-out: LC50",57500 nM
same,TGI,SN12C; renal cancer,4900 nM
same,GI50,"SK-MEL-28; Homo sapiens, SK-MEL-28",1600 nM
same,IC50,"SK-MEL-28; Homo sapiens, SK-MEL-28",3000 nM
same,CC50,"SK-MEL-28; Homo sapiens, SK-MEL-28, read-out: LC50",6900 nM
same,TGI,"SK-MEL-28; SK-MEL-28, melanoma",3300 nM
same,GI50,ACHN; Homo sapiens,400 nM
same,IC50,ACHN; Homo sapiens,800 nM
same,CC50,"ACHN; Homo sapiens, read-out: LC50",33100 nM
same,TGI,ACHN; renal cancer,8500 nM
same,TGI,"HOP-92; HOP-92, non-small cell lung cancer",10000 nM
same,GI50,"HOP-92; Homo sapiens, HOP-92",2300 nM
same,IC50,"HOP-92; Homo sapiens, HOP-92",12000 nM
same,CC50,"HOP-92; Homo sapiens, HOP-92, read-out: LC50",63100 nM
same,GI50,"SF-539; Homo sapiens, SF-539",500 nM
same,IC50,"SF-539; Homo sapiens, SF-539",1400 nM
same,CC50,"SF-539; Homo sapiens, SF-539, read-out: LC50",6500 nM
same,TGI,"SF-539; SF-539, CNS cancer",2100 nM
same,GI50,"SNB-19; Homo sapiens, SNB-19",1000 nM
same,IC50,"SNB-19; Homo sapiens, SNB-19",2600 nM
same,CC50,"SNB-19; Homo sapiens, SNB-19, read-out: LC50",95500 nM
same,TGI,"SNB-19; SNB-19, CNS cancer",10000 nM
same,GI50,"UACC-62; Homo sapiens, UACC-62",1100 nM
same,IC50,"UACC-62; Homo sapiens, UACC-62",2000 nM
same,CC50,"UACC-62; Homo sapiens, UACC-62, read-out: LC50",5500 nM
same,TGI,"UACC-62; UACC-62, melanoma",2500 nM
same,TGI,"HCT-116; HCT-116, colon cancer",11000 nM
same,GI50,"HCT-116; Homo sapiens, HCT-116",400 nM
same,IC50,"HCT-116; Homo sapiens, HCT-116",400 nM
same,CC50,"HCT-116; Homo sapiens, HCT-116, read-out: LC50",45700 nM
